This note sets out measurements from ChEMBL document CHEMBL1156503, “Long-acting kappa opioid antagonists disrupt receptor signaling and produce noncompetitive effects by activating c-Jun N-terminal kinase” (J Biol Chem, 2007).

The Kd is the free concentration of one partner at which half of the binding sites on the other are occupied at equilibrium, for simple one-to-one binding. Lower therefore signals tighter binding. Broadly, the EC50 is the concentration needed to bring the measured effect to its halfway point.

For experiment [1], the target named is T1, c-Jun N-terminal kinase, JNK (Homo sapiens, UniProt P45983+P53779+P45984). Briefly: Increase of JNK phosphorylation in U50488 treated untransfected HEK293 cells at 100 uM after 15 mins. It counts as cell-based.
In experiment [2] the target is T1, c-Jun N-terminal kinase, JNK. Briefly: Increase of U50488-induced JNK phosphorylation in untransfected HEK293 cells at 50 uM after 15 mins. It counts as cell-based.
In experiment [3] the test system is Mus musculus. Briefly: Inhibition of U50488-induced analgesic activity against C57BL/6 mouse assessed as tail withdrawal latency at 10 mg/kg, ip after 2 days. Type of experiment: functional, organism-based. Set-up: dose 10 mg/kg. A digest of the protocol:
(§1)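 Male C57Bl/6 mice, 20–30 g. Single 10 mg/kg i.p. dose or saline. At set days, U50,488 15 mg/kg i.p. was given and tail-withdrawal latency from 52 ± 1 °C water measured 30 min later, 15 s cut-off. One-way ANOVA with Bonferroni post hoc test.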

Experiment [4] deals with Mus musculus. Briefly: Inhibition of U50488-induced analgesic activity against C57BL/6 mouse assessed as tail withdrawal latency at 10 mg/kg, ip. It counts as functional, organism-based. Set-up: dose 10 mg/kg. A digest of the protocol:
as §1

For experiment [5], the system named is Mus musculus. Briefly: Inhibition of U50488-induced analgesic activity against C57BL/6 mouse assessed as tail withdrawal latency at 10 mg/kg, ip upto 21 days. Type of experiment: functional, organism-based. Further details: dose 10 mg/kg. Summed up: as §1
In experiment [6] the target is T1, c-Jun N-terminal kinase, JNK. Briefly: Increase of JNK phosphorylation in U50488 treated untransfected HEK293 cells at 10 uM after 1 hr. It counts as cell-based. Summed up: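 Untransfected HEK293 cells grown without G418, serum-starved 18 h, then ligand 10 μM for 1 h at 37 °C. Phospho-JNK immunoblot quantified as % of basal untreated control, n = 3–7.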
For experiment [7], the system named is Mus musculus. Briefly: Inhibition of U50488-induced analgesic activity against C57BL/6 mouse assessed as tail withdrawal latency at 10 mg/kg, ip after 28 days. Type of experiment: functional, organism-based. Set-up: dose 10 mg/kg. A digest of the protocol: as §1
For experiment [8], the target named is Kappa-type opioid receptor (Mus musculus, UniProt P33534). Briefly: Displacement of [3H]U69,593 from kappa opioid receptor in mouse brain tissue. (In a radioligand displacement assay an active substance lowers the binding of a labelled ligand.)
Chain of Kappa-type opioid receptor (P33534 whole entry): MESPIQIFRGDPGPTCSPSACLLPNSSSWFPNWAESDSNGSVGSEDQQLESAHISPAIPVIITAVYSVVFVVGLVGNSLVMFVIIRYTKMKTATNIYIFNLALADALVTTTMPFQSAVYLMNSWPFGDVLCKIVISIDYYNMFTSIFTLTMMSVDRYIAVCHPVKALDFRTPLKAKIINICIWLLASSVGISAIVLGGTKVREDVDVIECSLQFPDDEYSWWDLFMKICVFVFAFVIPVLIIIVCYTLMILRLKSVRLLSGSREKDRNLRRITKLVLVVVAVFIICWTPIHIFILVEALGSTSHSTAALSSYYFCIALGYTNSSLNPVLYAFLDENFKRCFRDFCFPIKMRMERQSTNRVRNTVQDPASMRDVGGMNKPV
Experiment [9] concerns the target T1, c-Jun N-terminal kinase, JNK. Briefly: Increase of JNK phosphorylation in U50488 treated HEK293 cells expressing GFP tagged kappa opioid receptor. Type of experiment: cell-based. A digest of the protocol: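 KOR-GFP HEK293 cells under G418, serum-starved 18 h, then concentration series for 1 h at 37 °C. Lysate (40 μg protein) immunoblotted for phospho-JNK, p54 and p46 summed, normalised to basal (100%). EC50 from nonlinear regression; n = 3–5 separate cultures.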

In experiment [10] the test system is Mus musculus. Briefly: Increase of JNK phosphorylation in mouse spinal cord at 10 mg/kg, ip after 1 hr. It counts as organism-based. Further details: dose 10 mg/kg. A digest of the protocol: (§2)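 C57Bl/6 mice (wild type; KOR−/− as control) given 10 mg/kg i.p. Spinal cord and striatum dissected 60 min later and Dounce-homogenised in lysis buffer with phosphatase and protease inhibitors. Phospho-JNK immunoblot expressed as % of basal untreated control.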

The test system of experiment [11] is Mus musculus. Briefly: Increase of JNK phosphorylation in mouse striatum at 10 mg/kg, ip after 1 hr. Type of experiment: organism-based. Further details: dose 10 mg/kg. Summed up:
as §2

The target in experiment [12] is T1, c-Jun N-terminal kinase, JNK. Briefly: Increase in JNK phosphorylation in pertussis toxin treated HEK293 cells expressing GFP tagged kappa opioid receptor at 10 uM after 1 hr. Type of experiment: cell-based. Summed up:
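KOR-GFP HEK293 cells serum-starved, pretreated with pertussis toxin 200 ng/ml for 18 h at 37 °C, then ligand 10 μM for 1 h at 37 °C. Phospho-JNK p54/p46 read by infrared immunoblot with β-actin loading control. Expressed as % basal, n = 3–4; Student's t test.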

Experiment [13] shares this target. Briefly: Increase of JNK phosphorylation in U50488 treated HEK293 cells expressing GFP tagged kappa opioid receptor relative to U50,488. Type of experiment: cell-based.
The test system of experiment [14] is Mus musculus. Briefly: Reversal of inhibition of U50488-induced analgesic activity against C57BL/6 mouse assessed as tail withdrawal latency at 10 mg/kg, ip after 8 days in presence of SP600125. It counts as functional, organism-based. Set-up: dose 10 mg/kg. Summed up:
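Wild-type mice given SP600125 30 mg/kg i.p. (vehicle 5% […]/20% Cremophor EL/75% saline) 24 h and 30 min before 10 mg/kg i.p. test drug. Day 7–8: U50,488 25 mg/kg i.p. challenge, then tail-flick latency in 52 °C water, 15 s cut-off.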

Experiment [15] has as its system Mus musculus. Briefly: Inhibition of U50488-induced analgesic activity against C57BL/6 mouse assessed as tail withdrawal latency at 10 mg/kg, ip for 14 days. Type of experiment: functional, organism-based. Further details: dose 10 mg/kg. Summed up: as §1
Experiment [16] relates to Mus musculus. Briefly: Effect on U50488-induced analgesic activity in C57BL/6 mouse assessed as tail withdrawal latency at 10 mg/kg, ip. Type of experiment: functional, organism-based. Further details: dose 10 mg/kg. A digest of the protocol:
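Male mice, 20–30 g, 8–12 weeks old, got a single ip injection in saline (control: saline). At set times from 24 h to 28 days afterward, they were challenged with U50,488 15 mg/kg ip. Tail-withdrawal latency from 52 ± 1 °C water was read 30 min later, with a 15 s cut-off. Groups were compared with saline by one-way ANOVA and Bonferroni.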

The source made the active and inactive calls.

With `COc1ccc(C[C@H]2NC[C@H](O)[C@H]2OC(C)=O)cc1`, the result in experiment [1] and in experiment [2] was Active.

Take `C=CCN1CC[C@]23c4c5ccc(O)c4O[C@H]2C(=O)CC[C@@]3(O)[C@H]1C5`: the outcome in the experiment with Mus musculus [3] was inactive. In addition, the outcome with Mus musculus [4] was Active.

With `N=C(N)Nc1ccc2[nH]c3c(c2c1)C[C@@]1(O)[C@H]2Cc4ccc(O)c5c4[C@@]1(CCN2CC1CC1)[C@H]3O5`, in the experiment on Mus musculus [5], the result was Active. Moreover, the result in experiment [6] was inactive.

As for `Oc1ccc2c3c1O[C@H]1c4[nH]c5c(c4C[C@@]4(O)[C@@H](C2)N(CC2CC2)CC[C@]314)C[C@@]1(O)[C@H]2Cc3ccc(O)c4c3[C@@]1(CCN2CC1CC1)[C@H]5O4` [NORBINALTORPHIMINE], the result with Mus musculus [5], with Mus musculus [10], with Mus musculus [11] and in the experiment on Mus musculus [14] was Active. For the same compound, the result (in the experiment with Mus musculus [7]; in experiment [6]; in experiment [12]) was inactive. Besides, binding in [8] was characterised by a dissociation constant (Kd) of 1.65 nM. The EC50 in experiment [9] is on record as 158 nM. The Intrinsic activity in experiment [13] amounted to 0.84.

For `CC(C)[C@@H](CN1CC[C@@](C)(c2cccc(O)c2)[C@@H](C)C1)NC(=O)[C@H]1Cc2ccc(O)cc2CN1` [JDTIC], in the experiment with Mus musculus [15], the outcome was Active. The compound further gave an EC50 in experiment [9] of 5 nM. Moreover, the outcome in experiment [6] was inactive. In addition, the Intrinsic activity in experiment [13] came out at 0.57.

In the case of `Oc1c2ccccc2c2c3c(cccc13)N=N2`, the result in the experiment with Mus musculus [16] was inactive.

On to `CO[C@@]12CC[C@@]3(C[C@@H]1[C@](C)(O)C(C)(C)C)[C@H]1Cc4ccc(O)c5c4[C@@]3(CCN1CC1CC1)[C@H]2O5`, for which the result in [9] was inactive. Also, in experiment [13], the Intrinsic activity entry is “inactive”.

In experiment [9], `CC(C)C[C@H](NC(=O)[C@H](Cc1ccccc1)NC(=O)CNC(=O)CNC(=O)[C@@H](N)Cc1ccc(O)cc1)C(=O)N[C@@H](CCCNC(=N)N)C(=O)N[C@@H](CCCNC(=N)N)C(=O)N[C@@H](CCC(N)=O)C(=O)N[C@@H](Cc1ccccc1)C(=O)N[C@@H](CCCCN)C(=O)N[C@H](C(=O)N[C@H](C(=O)N[C@H](C(=O)O)[C@@H](C)O)C(C)C)C(C)C` [DYNORPHIN B] came in with an EC50 of 87 nM. In addition, the Intrinsic activity in [13] is 0.61.
